KCNQ1 inh: inhibitors of human KCNQ1 potassium channel; hit rate 1.3% among 310,000; P51787; B-score at 10 µM; CHO-K1 KCNQ1, FluxOR thallium flux fluorescence; hits give high values;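 active = compounds whose thallium flux B-score, printed positive for inhibition, exceeds three library SD while starting fluorescence stays within three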;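 note: channel opened by potassium depolarization with thallium stimulus after 20 min compound exposure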
hERG protect: compounds protecting human hERG from proarrhythmic drug block; Q12809; CHO-hERG, FluxOR thallium flux, dofetilide IC70 present; activation (rescue from dofetilide block), less the hit threshold, % at 10 µM; hit rate 0.51% among 310,000; AID 1511;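 active = activation above the mean of controls blocked by dofetilide plus 5 SD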;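 note: thallium influx through hERG after potassium depolarization seen as dye fluorescence rise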
KCNQ1 pot: human KCNQ1 channel potentiation or activation. P51787. B-score at 10 µM. CHO-K1 KCNQ1, thallium flux FluxOR fluorescence; hits give high values. hit rate 0.35% among 310,000. AID 2648;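 active = fluorescence ratio B-score, a plate-corrected score, at least three library SD, with initial intensity B-score within 5 SD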
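Medium – assay buffer, equal DMSO in all wells · Material – CHO-K1 cell line with stable KCNQ1 potassium channel expression · Signal – kinetic FluxOR thallium fluorescence, 10-s 1-Hz baseline, 110-s post-stimulus read · Compound – single concentration per compound, DMSO matched to controls · Schedule – 37 °C overnight plating, 90-min dark dye load, 20-min compound pretreatment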
Kir21 block: inhibitors of mouse Kir2.1 inward-rectifier potassium channel. HEK293-Kir2.1, FluxOR thallium flux fluorescence; hits give low values. B-score at 10 µM. hit rate 0.85% among 310,000;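 active = fluorescence ratio B-score at or below minus 3 SD of library scores, with starting-brightness B-score within 2 SD, cut at about -4.2 in these data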;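 note: channel flux triggered by added potassium and thallium sulfate stimulus; B-score of peak minus minimum fluorescence over baseline after thallium stimulus; more negative B-score means stronger Kir2.1 block with less thallium influx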
KCNK9 block: inhibitors of human KCNK9 two-pore domain potassium channel. HEK293 KCNK9, FluxOR thallium flux fluorescence; hits give low values. B-score at 10 µM. hit rate 1.2% among 310,000. Q9NPC2;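 active = ratio B-score over 3 SD below the library mean, with starting fluorescence within 5 SD of its mean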;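 note: negative B-score means less thallium flux so channel inhibition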
KCNK3 inh: human KCNK3 channel inhibition, primary screen; B-score at 10 µM; hit rate 0.84% among 340,000; CHO-KCNK3 thallium flux, FluxOR fluorescence; hits give low values;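 active = B-score under library mean minus 4 SD, starting fluorescence ratio at most library mean plus 5 SD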;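 note: more negative B-score means stronger inhibition of thallium flux through KCNK3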
Target sequence (O14649 whole entry, looked up): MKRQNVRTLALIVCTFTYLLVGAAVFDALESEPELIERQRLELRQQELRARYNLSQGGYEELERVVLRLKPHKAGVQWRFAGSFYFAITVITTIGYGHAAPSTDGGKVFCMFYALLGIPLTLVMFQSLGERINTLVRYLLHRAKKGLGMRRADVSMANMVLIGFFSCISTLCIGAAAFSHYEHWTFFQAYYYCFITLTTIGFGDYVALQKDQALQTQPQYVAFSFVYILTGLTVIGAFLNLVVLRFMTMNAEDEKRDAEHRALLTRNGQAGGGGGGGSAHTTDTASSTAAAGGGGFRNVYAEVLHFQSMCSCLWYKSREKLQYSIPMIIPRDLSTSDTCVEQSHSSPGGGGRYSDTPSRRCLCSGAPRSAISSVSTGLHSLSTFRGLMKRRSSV
* marks the source's active call; other numbers are inactive results; i = inactive; nt = no result shown. Most compounds without a hit are left out; they make up all but 3.7% or so of the library.

SMILES	KCNQ1 inh	hERG protect	KCNQ1 pot	Kir21 block	KCNK9 block	KCNK3 inh
Cc1ccc(OCCC(=O)OCC(=O)NC(=O)NC2CCCC2)cc1	i	-11.9	i	-0.02	i	i
COCCN(CCOC)Cc1c(O)ccc2c1O/C(=C\c1ccco1)C2=O	11*	-26.1	i	-9.28	i	i
CC(C)COCC(CN(Cc1ccccc1)c1ccccc1)N1CCCC1 (configuration not stated)	i	-16.6	i	-6.3*	i	i
CCCNC(=O)c1onc(CSc2ccc(F)c(F)c2)c1C(=O)NCCC	i	-6.6	i	0.39	i	nt
CCOc1ccc2c3c(c(=O)oc2c1OCC)CCCC3	i	-4.1	i	3.13	-7.27*	i
Cc1cc(C)c2sc(NC(=O)C3=COCCO3)nc2c1	i	-8.8	i	0.02	i	i
CN(C(=O)c1ccc2c(Cl)c3c(nc2c1)CCC3)c1ccccc1	i	-13.4	i	-0.09	i	i
COc1ccc(CN2CCN(Cc3cccc4nonc34)CC2CCO)c(C)c1C (configuration not stated)	i	5.3*	i	-1.52	i	i
CN1C[C@@H]2[C@@H]3C(=O)N(C)C(=O)[C@@H]3[C@](C)(C1=O)N2C(=O)c1ccc(Cl)cc1	nt	nt	nt	nt	nt	i
CCCN(CCC)C(=O)Cc1coc2ccc3ccccc3c12	i	-4.0	i	-4.5*	i	i
CN(CC(=O)NC(=O)NC1CCCCC1)Cc1ccccc1	nt	nt	nt	nt	nt	i
COc1ccccc1CCNC(=O)C(=O)NCC1OCCN1S(=O)(=O)c1ccc(C)cc1 (configuration not stated)	i	-11.4	i	-0.75	i	i
COc1ccc(CNC(=O)CN(C(=O)CCC(=O)Nc2nccs2)c2ccccc2C)cc1	i	-10.7	i	-0.58	i	i
O=C1NC(=S)SC1=C1CCCCCC1	i	27.4*	63*	-0.38	i	i
COc1cc(/C=C2\SC(=S)N(C(Cc3ccccc3)C(=O)O)C2=O)ccc1O (configuration not stated)	i	-20.4	i	-4.45*	i	i
COc1ccc(CNC(=O)CN(Cc2ccccc2)S(=O)(=O)c2ccc(Cl)cc2)cc1	i	-15.2	i	-0.85	i	i
Cc1ccc(-n2c(SCC(=O)N(C)C3CCS(=O)(=O)C3)nc3ccccc3c2=O)c(C)c1 (configuration not stated)	nt	nt	nt	nt	nt	-9.18*
Cc1c(CCOC(=O)CC23CC4CC(CC(C)(C4)C2)C3)sc[n+]1CC(=O)c1ccccc1	11*	-18.0	i	-2.28	i	i
CCOC(=O)/C(=N\Nc1ccccc1Cl)N1CCN(Cc2ccccc2)CC1	7*	-6.2	i	0.43	-8.05*	i
CCc1ccc2nc(NC(=O)c3cc(C)on3)sc2c1	i	9.4*	29*	-0.58	i	i
CCN(CC(=O)NCc1cccs1)C(=O)c1ccc(S(=O)(=O)N(CC)c2ccccc2)cc1	nt	nt	nt	nt	nt	i
CCCCN1C[C@H](Cc2ccccc2)[C@@H](CC(=O)NCc2ccc(OC)cc2)C1=O	i	-6.1	i	-1.84	i	i
Cn1c(=O)c(=O)n(C)c2cc(S(=O)(=O)CCC(=O)Nc3ccc(C(F)(F)F)cc3)ccc21	i	-7.5	i	-1.07	i	i
O=C(O)c1cc(N2CCCC2)ccn1	nt	nt	nt	nt	nt	i
CCc1nn(CC(=O)N(C)C2CCCCC2)c(=O)c2cc3cc(C)ccc3n12	i	-11.3	i	1.42	i	i
SMILES	KCNQ1 inh	hERG protect	KCNQ1 pot	Kir21 block	KCNK9 block	KCNK3 inh
CCCc1cc(=O)n2[nH]cc(-c3ccc(Cl)cc3)c2n1	i	2.6	10*	-0.18	i	i
Cc1cccc(NC(=O)C2c3ccccc3C(=O)N3CCc4ccccc4C23)n1 (configuration not stated)	i	-6.0	i	0.52	-7.43*	i
COc1ccccc1CNS(=O)(=O)c1ccc2c(c1)CC(C)N2C(=O)C1CCC1 (configuration not stated)	i	-6.3	i	-0.71	i	i
O=C(CNC(=O)c1cccs1)N/N=C/c1ccco1	i	-6.3	i	-0.69	i	i
CC1(c2ccccc2)CC(c2ccccc2)=Nc2nonc2N1 (configuration not stated)	i	-10.0	i	-4.43*	i	i
OCCN1CCN(CCCN2c3ccccc3Sc3ccc(C(F)(F)F)cc32)CC1	i	-22.1	i	-7.13*	i	i
CCN(CC)CCN1C(=O)C2C(C(=O)Nc3cccc(C)c3)C3C=CC2(O3)C1C(=O)NC1CCCC(C)C1C (configuration not stated)	i	-11.4	i	-1.72	i	i
O=C(c1ccc(S(=O)(=O)N2CCCC2)cc1)N1CCN(c2cccc(Cl)c2)CC1	i	-12.0	9*	0.74	i	i
COc1ccc(N2CCN(S(=O)(=O)c3ccc4c(c3)CCCC4)CC2)c([N+](=O)[O-])c1	7*	-13.7	i	1.15	i	i
CCOC(=O)c1cccc(C(=O)Nc2nc3ccc(OC)cc3s2)n1	i	0.8	9*	0.2	i	i
COc1ccc(Cl)cc1C(=O)NCCN(C)C	i	6.8*	i	0	i	i
COc1ccc([C@H]2/C=C\CN(S(=O)(=O)c3cccc4cccnc34)[C@@H](C)C(=O)N2Cc2ccc(F)cc2)cc1	i	-13.7	i	0.62	i	i
COc1cc(/C=C/C(=O)c2ccc3c(c2)OCO3)cc(Cl)c1O	6*	-11.8	i	-9.65	-7.04*	i
COc1ccc(C2c3ccsc3CCN2C(C)=O)cc1 (configuration not stated)	i	-13.3	i	-0.89	i	i
Cc1ccc2nc(/C(C#N)=C\c3ccc([N+](=O)[O-])o3)[nH]c2c1	i	-5.2	i	-0.37	i	i
CCCSc1nc(SCC(=O)NCc2ccccc2)c2c3c(sc2n1)COC(C)(CC)C3 (configuration not stated)	i	-16.5	i	-1.21	i	i
COC(=O)CCC(C(=O)CN1C(=O)c2ccccc2C1=O)N1C(=O)c2ccccc2C1=O (configuration not stated)	nt	nt	nt	nt	nt	i
Cc1ccc(C(O)(CNCc2ccccc2)c2ccccc2)cc1 (configuration not stated)	i	-7.2	i	-10.5*	i	i
CCOc1ccc(-n2c(=O)c3sccc3n(Cc3ccc(C)cc3)c2=O)cc1	i	-16.4	i	0.43	i	i
C#CCOCCOCCOCCNc1nc(N2CCN(C(=O)[C@H](CCC(=O)O)n3cc([C@@H](N)CO)nn3)CC2)nc(N2CCN(C(=O)[C@H](CCC(=O)O)n3cc([C@@H](N)CCSC)nn3)CC2)n1	nt	nt	nt	nt	nt	i
O=C(NCc1cccs1)c1cc(-c2ccccc2)nn1CC1CC(c2cccc([N+](=O)[O-])c2)=NO1 (configuration not stated)	i	-4.3	i	-0.11	i	i
COC(=O)C1=C(C)N=C2SCCC(=O)N2C1/C=C/c1ccccc1 (configuration not stated)	i	-6.1	i	0.06	i	-8.92*
CCOc1ccc(N(C)S(=O)(=O)c2ccc(C)c(C(=O)OCC(=O)c3c[nH]c4ccccc34)c2)cc1	i	-10.4	i	2.16	-7.59*	i

Source: PubChem BioAssay (Johns Hopkins Ion Channel Center)
